Measurements taken from ChEMBL document CHEMBL3085761, “Synthesis, anticonvulsant and anti-inflammatory studies of new 1,4-dihydropyridin-4-yl-phenoxyacetohydrazones” (Eur J Med Chem, 2013).

Legend:
Assay type in all cases: functional
Mus musculus [1] = test: Anticonvulsant activity in ip dosed mouse assessed as protection against maximal electroshock-induced epileptic seizures after 0.5 hrs; conditions: read-out: MED
Method in brief: (§1)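 Mice (20–40 g), groups of six to ten; i.p. doses 30, 100 and 300 mg/kg; tested at 0.5 and 4 h. Stimulus 50 mA, 60 Hz, 0.2 s via corneal electrodes primed with anaesthetic electrolyte; abolition of hindlimb tonic extension scored as protection. Value is the minimal dose protecting at least 50% of animals.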

Mus musculus [2] = test: Anticonvulsant activity in ip dosed mouse assessed as protection against maximal electroshock-induced epileptic seizures after 4 hrs; conditions: read-out: MED; method in brief: as §1
Rattus norvegicus [3] = test: Antiinflammatory activity in Wistar rat assessed as inhibition of carrageenan-induced paw edema at 20 mg/kg administered 30 mins prior to carrageenan-challenge measured after 3 hrs by plethysmographic analysis relative to control
Method in brief: (§2)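 Male or female Wistar rats (100–150 g), five per group, fasted overnight; 20 mg/kg given by stomach tube in 5 mL water. 30 min later 0.05 mL 1% carrageenan s.c. into left hind paw plantar side; paw volume by mercury plethysmography at 0, 30, 60, 120, 180 min; percent inhibition versus control, one-way ANOVA with Dunnett's test.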

Rattus norvegicus [4] = test: Antiinflammatory activity in Wistar rat assessed as inhibition of carrageenan-induced paw edema at 20 mg/kg administered 30 mins prior to carrageenan-challenge measured after 30 mins by plethysmographic analysis relative to control; method in brief: as §2
Rattus norvegicus [5] = test: Antiinflammatory activity in Wistar rat assessed as inhibition of carrageenan-induced paw edema at 20 mg/kg administered 30 mins prior to carrageenan-challenge measured after 2 hrs by plethysmographic analysis relative to control; method in brief: as §2
Rattus norvegicus [6] = test: Antiinflammatory activity in Wistar rat assessed as inhibition of carrageenan-induced paw edema at 20 mg/kg administered 30 mins prior to carrageenan-challenge measured after 1 hr by plethysmographic analysis relative to control; method in brief: as §2

Row | SMILES | minimal effective dose (Mus musculus [1]) | minimal effective dose (Mus musculus [2]) | inhibition in vivo at 20 mg/kg (Rattus norvegicus [3]) | inhibition in vivo at 20 mg/kg (Rattus norvegicus [4]) | inhibition in vivo at 20 mg/kg (Rattus norvegicus [5]) | inhibition in vivo at 20 mg/kg (Rattus norvegicus [6])
1 | O=C1NC(=O)C(c2ccccc2)(c2ccccc2)N1 [PHENYTOIN] | 30 mg/kg | 30 mg/kg |  |  |  | 
2 | O=C(O)Cc1ccccc1Nc1c(Cl)cccc1Cl [DICLOFENAC SODIUM] |  |  | 65.3% | 16.7% | 61.1% | 41%
